Test results: ChEMBL document CHEMBL1138245, “Discovery of N1-(6-chloroimidazo[2,1-b][1,3]thiazole-5-sulfonyl)tryptamine as a potent, selective, and orally active 5-HT(6) receptor agonist” (J Med Chem, 2007)
Activity calls are given as the source filed them. The rule behind the calls is not given here.

Columns and labels:
[1] = Drug level in Sprague-Dawley rat plasma at 3 mg/kg, ip after 0.5 hr; format: ADME, organism-based; set-up: dose 3 mg/kg, route intraperitoneal
Outline: (§1)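 Rats given a single 3 mg/kg ip or 100 mg/kg oral dose; plasma and brain concentrations measured over time to assess brain/plasma ratio.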

Rattus norvegicus [2] = species: Rattus norvegicus; assay: Effect on water intake in non-SIP rat model; format: functional, organism-based
[3] = Volume of distribution in dog at 1 mg/kg, iv; format: ADME, organism-based, Canis lupus familiaris; set-up: dose 1 mg/kg, route intravenous; details: in vivo, read-out: Vdss
[4] = biological target: 5-hydroxytryptamine receptor 1D (Homo sapiens) (UniProt P28221); assay: Displacement of [3H]5HT from human 5HT1D receptor expressed in CHO cells at 1 uM; format: cell-based
5-hydroxytryptamine receptor 1D (Homo sapiens), sequence (P28221 whole entry): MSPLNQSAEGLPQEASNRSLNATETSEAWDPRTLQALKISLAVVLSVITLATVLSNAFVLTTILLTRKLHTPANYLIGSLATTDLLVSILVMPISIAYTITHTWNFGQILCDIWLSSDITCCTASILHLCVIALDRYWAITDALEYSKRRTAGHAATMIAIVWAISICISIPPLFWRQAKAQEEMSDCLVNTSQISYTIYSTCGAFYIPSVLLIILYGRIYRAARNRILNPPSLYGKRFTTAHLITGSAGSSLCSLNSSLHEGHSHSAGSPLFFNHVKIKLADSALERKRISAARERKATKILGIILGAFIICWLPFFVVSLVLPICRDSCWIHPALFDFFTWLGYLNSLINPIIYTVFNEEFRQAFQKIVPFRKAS

[5] = biological target: Beta-2 adrenergic receptor (Homo sapiens) (UniProt P07550); assay: Displacement of radio ligand from beta-2 adrenergic receptor at 10 nM
Beta-2 adrenergic receptor (Homo sapiens), sequence (P07550 whole entry, looked up): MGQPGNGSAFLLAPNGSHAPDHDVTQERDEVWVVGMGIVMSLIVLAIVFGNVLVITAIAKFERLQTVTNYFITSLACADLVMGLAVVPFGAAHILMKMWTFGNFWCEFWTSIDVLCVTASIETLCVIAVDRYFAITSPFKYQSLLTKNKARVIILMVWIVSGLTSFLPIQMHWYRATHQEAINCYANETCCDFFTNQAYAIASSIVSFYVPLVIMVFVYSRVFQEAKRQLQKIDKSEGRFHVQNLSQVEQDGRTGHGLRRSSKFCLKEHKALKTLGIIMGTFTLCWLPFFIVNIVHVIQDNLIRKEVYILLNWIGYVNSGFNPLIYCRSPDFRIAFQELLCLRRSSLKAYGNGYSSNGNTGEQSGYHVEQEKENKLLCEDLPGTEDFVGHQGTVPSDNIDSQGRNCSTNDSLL

[6] = Ratio of drug level in brain to plasma in rat at 3 mg/kg, ip or 100 mg/kg, po; format: ADME, organism-based; details: read-out: BPR
Outline: (§2)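 Rats given a single dose, 3 mg/kg ip or 100 mg/kg oral; drug concentrations measured in plasma and brain at timed points after dosing; brain/plasma concentration ratio calculated.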

[7] = Ratio of drug level in brain to plasma in Sprague-Dawley rat at 3 mg/kg, ip after 2 hrs; format: ADME, organism-based; set-up: dose 3 mg/kg, route intraperitoneal; details: read-out: BPR; outline: as §2
[8] = Ratio of drug level in brain to plasma in Sprague-Dawley rat at 100 mg/kg, po after 0.25 hr; format: ADME, organism-based; set-up: dose 100 mg/kg, route oral; details: read-out: BPR; outline: as §2
[9] = Ratio of drug level in brain to plasma in Sprague-Dawley rat at 100 mg/kg, po after 4 hrs; format: ADME, organism-based; set-up: dose 100 mg/kg, route oral; details: read-out: BPR; outline: as §2
[10] = Aqueous solubility at pH 3 to […]; format: physicochemical
[11] = biological target: T1, 5-hydroxytryptamine receptor 1F (Homo sapiens) (UniProt P30939); assay: Displacement of [3H]5-HT from human 5HT1F receptor expressed in CHO cells at 1 uM; format: cell-based
T1 sequence (whole entry): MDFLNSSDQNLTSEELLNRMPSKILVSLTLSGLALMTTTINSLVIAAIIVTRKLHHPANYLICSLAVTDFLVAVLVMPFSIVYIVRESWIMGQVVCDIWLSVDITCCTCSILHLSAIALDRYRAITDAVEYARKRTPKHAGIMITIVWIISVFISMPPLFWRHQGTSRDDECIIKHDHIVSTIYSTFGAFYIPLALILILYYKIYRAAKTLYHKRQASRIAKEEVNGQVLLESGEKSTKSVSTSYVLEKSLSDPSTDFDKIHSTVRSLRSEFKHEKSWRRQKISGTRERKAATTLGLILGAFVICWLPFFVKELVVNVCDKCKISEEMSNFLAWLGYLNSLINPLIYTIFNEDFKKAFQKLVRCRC

[12] = Drug level in Sprague-Dawley rat plasma at 3 mg/kg, ip after 0.25 hr; format: ADME, organism-based; set-up: dose 3 mg/kg, route intraperitoneal; outline: as §1
[13] = Tmax in rat at 10 mg/kg, po; format: ADME, organism-based; set-up: dose 10 mg/kg, route oral; details: in vivo
[14] = Drug level in Sprague-Dawley rat brain at 100 mg/kg, po after 4 hrs; format: ADME, organism-based; set-up: dose 100 mg/kg, route oral; details: read-out: Drug uptake; outline: as §1
[15] = Drug level in Sprague-Dawley rat plasma at 100 mg/kg, po after 0.25 hr; format: ADME, organism-based; set-up: dose 100 mg/kg, route oral; outline: as §1
[16] = Drug level in Sprague-Dawley rat plasma at 100 mg/kg, po after 1 hr; format: ADME, organism-based; set-up: dose 100 mg/kg, route oral; outline: as §1
[17] = Half life in dog at 5 mg/kg, po; format: ADME, organism-based, Canis lupus familiaris; set-up: dose 5 mg/kg, route oral; details: in vivo
[18] = Cmax in dog at 5 mg/kg, po; format: ADME, organism-based, Canis lupus familiaris; set-up: dose 5 mg/kg, route oral; details: in vivo
[19] = Volume of distribution in rat at 1 mg/kg, iv; format: ADME, organism-based; set-up: dose 1 mg/kg, route intravenous; details: in vivo, read-out: Vdss
[20] = Permeability in parallel artificial membrane; format: ADME; details: PAMPA; read-out: permeability
Outline: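 Parallel artificial membrane permeability assay (PAMPA); permeability reported in cm/s; triplicate determinations, standard error <20%.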

[21] = Ratio of drug level in brain to plasma in Sprague-Dawley rat at 3 mg/kg, ip after 0.25 hr; format: ADME, organism-based; set-up: dose 3 mg/kg, route intraperitoneal; details: read-out: BPR; outline: as §2
[22] = Oral bioavailability in dog at 5 mg/kg; format: ADME, organism-based, Canis lupus familiaris; details: in vivo
[23] = Ratio of drug level in brain to plasma in Sprague-Dawley rat at 100 mg/kg, po after 0.5 hr; format: ADME, organism-based; set-up: dose 100 mg/kg, route oral; details: read-out: BPR; outline: as §2
[24] = Ratio of drug level in brain to plasma in Sprague-Dawley rat at 3 mg/kg, ip after 0.5 hr; format: ADME, organism-based; set-up: dose 3 mg/kg, route intraperitoneal; details: read-out: BPR; outline: as §2
[25] = AUC in rat at 10 mg/kg, po; format: ADME, organism-based; set-up: dose 10 mg/kg, route oral; details: plasma
[26] = Drug level in Sprague-Dawley rat brain at 100 mg/kg, po after 1 hr; format: ADME, organism-based; set-up: dose 100 mg/kg, route oral; details: read-out: Drug uptake; outline: as §1
[27] = Drug level in Sprague-Dawley rat brain at 3 mg/kg, ip after 4 hrs; format: ADME, organism-based; set-up: dose 3 mg/kg, route intraperitoneal; details: read-out: Drug uptake; outline: as §1
Rattus norvegicus [28] = assay: Increase in GABA level in rat frontal cortex at 10 mg/kg, sc; format: functional, organism-based; set-up: dose 10 mg/kg
Outline: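 Frontal cortex extracellular GABA, glutamate and norepinephrine measured in rats after 10 mg/kg sc; in antagonist tests, 5-HT₆ antagonist 10 mg/kg sc given before agonist; comparison with vehicle, significance P < 0.05.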

[29] = biological target: 5-hydroxytryptamine receptor 7 (Homo sapiens, UniProt P34969); assay: Displacement of [3H]LSD from human 5HT7 receptor expressed in CHO cells; format: cell-based
5-hydroxytryptamine receptor 7, sequence (P34969 whole entry): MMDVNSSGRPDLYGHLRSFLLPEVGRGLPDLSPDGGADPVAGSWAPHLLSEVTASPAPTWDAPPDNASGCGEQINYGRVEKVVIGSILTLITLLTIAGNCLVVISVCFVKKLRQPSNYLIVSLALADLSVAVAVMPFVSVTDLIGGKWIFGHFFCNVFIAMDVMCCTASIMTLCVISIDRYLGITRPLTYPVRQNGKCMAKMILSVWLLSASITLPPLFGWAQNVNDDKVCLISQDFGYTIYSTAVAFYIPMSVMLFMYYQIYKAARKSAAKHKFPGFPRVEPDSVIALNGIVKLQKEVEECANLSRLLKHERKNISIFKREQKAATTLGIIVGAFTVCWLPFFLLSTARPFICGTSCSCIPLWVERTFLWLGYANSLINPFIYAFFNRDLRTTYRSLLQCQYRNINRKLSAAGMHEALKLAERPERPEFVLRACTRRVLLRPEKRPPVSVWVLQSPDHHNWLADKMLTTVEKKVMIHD
Outline: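 Human 5-HT₇ clone stably expressed in CHO cells; binding measured by [³H]LSD displacement; Ki determined in triplicate.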

[30] = AUC in dog at 5 mg/kg, po; format: ADME, organism-based, Canis lupus familiaris; set-up: dose 5 mg/kg, route oral; details: plasma
[31] = Half life in dog at 1 mg/kg, iv; format: ADME, organism-based, Canis lupus familiaris; set-up: dose 1 mg/kg, route intravenous; details: in vivo
[32] = Half life in rat at 10 mg/kg, po; format: ADME, organism-based; set-up: dose 10 mg/kg, route oral; details: in vivo
[33] = Clearance in dog at 1 mg/kg, iv; format: ADME, organism-based, Canis lupus familiaris; set-up: dose 1 mg/kg, route intravenous; details: in vivo
[34] = Drug level in Sprague-Dawley rat plasma at 3 mg/kg, ip after 2 hrs; format: ADME, organism-based; set-up: dose 3 mg/kg, route intraperitoneal; outline: as §1
[35] = Drug level in Sprague-Dawley rat plasma at 100 mg/kg, po after 2 hrs; format: ADME, organism-based; set-up: dose 100 mg/kg, route oral; outline: as §1

## NCCc1cn(S(=O)(=O)c2c(Cl)nc3sccn23)c2ccccc12
[1]
  concentration at 0.5 h: 66 ng/mL
Rattus norvegicus [2]
  Activity: inactive
[3]
  Vd: 7.9 L/kg
[4]
  Activity: 21%
[5]
  Activity: < 50%
[6]
  Kp: 0.1
[7]
  Kp at 2 h: 0.33
[8]
  Kp at 0.25 h: 0.1
[9]
  Kp at 4 h: 0.26
[10]
  solubility: > 10000 µg/mL
[11]
  Activity: 40%
[12]
  concentration at 0.25 h: 91.3 ng/mL
[13]
  Tmax: 1.7 h
[14]
  concentration at 4 h: 98 ng/mL
[15]
  concentration at 0.25 h: 120 ng/mL
[16]
  concentration at 1 h: 312 ng/mL
[17]
  half-life: 6.6 h
[18]
  Cmax: 130 ng/mL
[19]
  Vd: 24 L/kg
[20]
  Papp: 13.6 ×10⁻⁶ cm/s
[21]
  Kp at 0.25 h: 0.09
[22]
  bioavailability: 55%
[23]
  Kp at 0.5 h: 0.55
[24]
  Kp at 0.5 h: 0.17
[25]
  AUC: 190 ng·h/mL
[26]
  concentration at 1 h: 45.1 ng/mL
[27]
  concentration at 4 h: 6 ng/mL
Rattus norvegicus [28]
  Activity: Active
[29]
  Ki: 679 nM
[30]
  AUC: 1430 ng·h/mL
[31]
  half-life: 2.9 h
[32]
  half-life: 3.1 h
[33]
  clearance: 30 mL/min/kg
[34]
  concentration at 2 h: 3.2 ng/mL
[35]
  concentration at 2 h: 239 ng/mL
